# Assay results published in ChEMBL document CHEMBL1153729, “Structurally diverse limonoids from the fruits of Swietenia mahagoni” (2009).
# Activity calls are given as the source filed them. The calls are words filed in the database; no cut-off is given here.
# Columns and labels:
# [1] = test system: Escherichia coli; assay: Antibacterial activity against Escherichia coli ATCC 25922 after 18 hrs; format: functional, organism-based
# Method in brief: (§1)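 Bacterial cells suspended in Mueller-Hinton broth at a final density of […]. Incubated aerobically with compounds in DMSO at 37 °C for 18 h, alongside DMSO-only blank cultures and an ofloxacin positive control. MIC taken as the lowest concentration giving complete inhibition of visible growth.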
# [2] = test system: Pseudomonas aeruginosa; assay: Antibacterial activity against Pseudomonas aeruginosa ATCC 14502 after 18 hrs; format: functional, organism-based; method in brief: as §1
# [3] = test system: Staphylococcus aureus; assay: Antibacterial activity against Staphylococcus aureus ATCC 25923 after 18 hrs; format: functional, organism-based; method in brief: as §1
# [4] = test system: Saccharomyces; assay: Antifungal activity against Saccharomyces sake ATCC 26421 after 48 hrs; format: functional, organism-based
# Method in brief: (§2)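 Fungi grown in Sabouraud dextrose broth with compounds for 48 h at 37 °C. Blank cultures received a limited amount of DMSO. Amphotericin B, dissolved in DMSO, served as the positive control.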
# [5] = test system: Kocuria rhizophila; assay: Antibacterial activity against Micrococcus luteus ATCC 9341 after 18 hrs; format: functional; settings: for Activity: DC2201; for MIC: DC2201, 18 h; method in brief: as §1
# [6] = test system: Candida albicans; assay: Antifungal activity against Candida albicans ATCC 1600 after 48 hrs; format: functional, organism-based; method in brief: as §2
# [7] = test system: Trichophyton rubrum; assay: Antifungal activity against Trichophyton rubrum ATCC 10218 after 48 hrs; format: functional, organism-based; method in brief: as §2
# [8] = test system: Bacillus subtilis; assay: Antibacterial activity against Bacillus subtilis ATCC 6633 after 18 hrs; format: functional, organism-based; method in brief: as §1
# [9] = test system: Nannizzia gypsea; assay: Antifungal activity against Microsporum gypseum ATCC 14683 after 48 hrs; format: functional, organism-based; method in brief: as §2
# [10] = test system: Shigella flexneri; assay: Antibacterial activity against Shigella flexneri ATCC 12022 after 18 hrs; format: functional, organism-based; method in brief: as §1
# [11] = test system: Staphylococcus epidermidis; assay: Antibacterial activity against Staphylococcus epidermidis ATCC 12228 after 18 hrs; format: functional, organism-based; method in brief: as §1
MIC [5] [µg/mL],SMILES,Activity [1],Activity [2],Activity [3],Activity [4],Activity [5],Activity [6],Activity [7],Activity [8],Activity [9],Activity [10],Activity [11]
,COC(=O)C[C@H]1C(C)(C)[C@@H](OC(C)=O)[C@@H]2CC3=C4CC(=O)O[C@@H](c5ccoc5)[C@]4(C)CC[C@@H]3[C@@]1(C)C2=O,inactive,inactive,inactive,inactive,inactive,inactive,inactive,inactive,inactive,inactive,inactive
,C/C=C(\C)C(=O)O[C@H]1C(C)(C)[C@H](CC(=O)OC)[C@]2(C)C(=O)[C@@]1(O)CC1=C3[C@@H](O)C(=O)O[C@@H](c4ccoc4)[C@]3(C)CC[C@@H]12,inactive,inactive,inactive,inactive,inactive,inactive,inactive,inactive,inactive,inactive,inactive
,CC(=O)O[C@H]1C[C@@H](OC(C)=O)C(C)(C)[C@@H]2C[C@@H](OC(C)=O)[C@]3(C)[C@H](CC[C@@]4(C)[C@H](c5ccoc5)OC(=O)[C@H]5O[C@@]534)[C@@]12C,inactive,inactive,inactive,inactive,inactive,inactive,inactive,inactive,inactive,inactive,inactive
,COC(=O)C[C@H]1C(C)(C)[C@H](OC(C)=O)[C@]2(O)CC3=C4[C@@H](O)C(=O)O[C@@H](c5ccoc5)[C@]4(C)CC[C@@H]3[C@@]1(C)C2=O,inactive,inactive,inactive,inactive,inactive,inactive,inactive,inactive,inactive,inactive,inactive
,COC(=O)C[C@H]1C(C)(C)[C@H](OC(=O)c2ccccc2)[C@]2(O)CC3=C4CC(=O)O[C@@H](c5ccoc5)[C@]4(C)CC[C@@H]3[C@@]1(C)C2=O,inactive,inactive,inactive,inactive,inactive,inactive,inactive,inactive,inactive,inactive,inactive
,COC(=O)C[C@H]1C(C)(C)[C@H](OC(C)=O)[C@]2(OC(C)=O)C=C3[C@H]([C@H](OC(C)=O)C[C@]4(C)[C@H]3CC(=O)O[C@H]4c3ccoc3)[C@@]1(C)C2=O,inactive,inactive,inactive,inactive,inactive,inactive,inactive,inactive,inactive,inactive,inactive
50,COC(=O)C[C@H]1C(C)(C)[C@H](OC(=O)C(C)C)[C@]2(O)CC3=C4CC(=O)O[C@@H](c5ccoc5)[C@]4(C)CC[C@@H]3[C@@]1(C)C2=O,inactive,inactive,inactive,inactive,,inactive,inactive,inactive,inactive,inactive,inactive
,COC(=O)C[C@H]1C(C)(C)C(=O)[C@@H]2CC3=C4CC(=O)O[C@@H](c5ccoc5)[C@]4(C)CC[C@@H]3[C@@]1(C)C2=O,inactive,inactive,inactive,inactive,inactive,inactive,inactive,inactive,inactive,inactive,inactive
1.56,CC1COc2c(N3CCN(C)CC3)c(F)cc3c(=O)c(C(=O)O)cn1c23 (stereo not drawn) [OFLOXACIN],,,,,,,,,,,
,C/C=C(\C)C(=O)O[C@H]1C(C)(C)[C@H](CC(=O)OC)[C@]2(C)C(=O)[C@@]1(O)C=C1C3=CC(=O)O[C@@H](c4ccoc4)[C@]3(C)CC[C@@H]12,inactive,inactive,inactive,inactive,inactive,inactive,inactive,inactive,inactive,inactive,inactive
,COC(=O)C[C@H]1C(C)(C)C(=O)[C@@H]2C[C@]3(O)C4=CC(=O)O[C@@H](c5ccoc5)[C@]4(C)CC[C@@H]3[C@@]1(C)C2=O,inactive,inactive,inactive,inactive,inactive,inactive,inactive,inactive,inactive,inactive,inactive
,CC(=O)O[C@H]1C[C@@H](O)C(C)(C)[C@@H]2C[C@@H](O)[C@]3(C)[C@H](CC[C@@]4(C)[C@H](c5ccoc5)OC(=O)[C@H]5O[C@@]534)[C@@]12C,inactive,inactive,inactive,inactive,inactive,inactive,inactive,inactive,inactive,inactive,inactive
,CC1(C)[C@H](O)C[C@H](O)[C@]2(C)[C@H]3CC[C@@]4(C)[C@H](c5ccoc5)OC(=O)[C@H]5O[C@]54[C@]3(C)[C@H](O)C[C@@H]12,inactive,inactive,inactive,inactive,inactive,inactive,inactive,inactive,inactive,inactive,inactive
,COC(=O)C[C@H]1C(C)(C)[C@H](O)[C@@H]2C=C3[C@H]([C@H](OC(C)=O)C[C@]4(C)[C@H]3CC(=O)O[C@H]4c3ccoc3)[C@@]1(C)C2=O,inactive,inactive,inactive,inactive,inactive,inactive,inactive,inactive,inactive,inactive,inactive
,CC(=O)O[C@H]1C[C@@H](O)C(C)(C)[C@@H]2C[C@@H](OC(C)=O)[C@]3(C)[C@H](CC[C@@]4(C)[C@H](c5ccoc5)OC(=O)[C@H]5O[C@@]534)[C@@]12C,inactive,inactive,inactive,inactive,inactive,inactive,inactive,inactive,inactive,inactive,inactive
,CC1(C)C(=O)C=C[C@]2(C)[C@H]3CC[C@@]4(C)[C@H](c5ccoc5)OC(=O)[C@H]5O[C@]54[C@]3(C)C(=O)C[C@@H]12,inactive,inactive,inactive,inactive,inactive,inactive,inactive,inactive,inactive,inactive,inactive
,CC(=O)O[C@@H]1C[C@H](O)[C@]2(C)[C@H]3CC[C@@]4(C)[C@H](c5ccoc5)OC(=O)[C@H]5O[C@]54[C@]3(C)[C@H](OC(C)=O)C[C@H]2C1(C)C,inactive,inactive,inactive,inactive,inactive,inactive,inactive,inactive,inactive,inactive,inactive
,C=C1[C@@H]2CC[C@@]3(C)[C@H](c4ccoc4)OC(=O)C[C@]13O[C@H]1CC(=O)C(C)(C)[C@H](C(O)C(=O)OC)[C@]12C (stereo partly drawn),inactive,inactive,inactive,inactive,inactive,inactive,inactive,inactive,inactive,inactive,inactive
